The list is not random: actives were taken first. Their share in the collection is about 3.8%.
DENV2 CPE rescue – inhibitors of DENV2 cytopathic effect. 1.7% of 350,000 active. AID 651640. CPE inhibition, % at 9.99 µM. DENV2-infected cells, cytopathic effect rescue, plate reader; in the data active = CPE inhibition above about 20%, passing the limit was not always enough; inconclusive = no clear call, values can overlap the other calls; tested in BHK-21 cells;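 also: 0% = median of neutral control wells and 100% = median of positive control wells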
XiGFP reactiv – reactivates the inactive X chromosome in mouse fibroblasts; XiGFP mouse fibroblasts, % GFP-positive cells imaging, 3 d; cells co-treated with 5-aza-dC sensitizer; scaled so ellipticine positive control = 100%; activation, % at 7.58 µM; 0.055% of 360,000 active;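 active = mean normalized replicate activation at least 10% and every replicate at or above 10%; inconclusive = only one of the two criteria met; inactive = mean below 10% and not all replicates reach 10%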;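 also: 0% = median of on-plate neutral control wells and 100% = ellipticine 6 µM median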
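Material: XiGFP fibroblasts, SV40-immortalized. Buffer or medium: DMEM plus 5-aza-dC sensitizer. Compound: single concentration per compound, delivered by pin transfer. Times: 3 days compound exposure. Controls: ellipticine 6 µM.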
SIRT5 inh – inhibitors of human sirtuin-5 desuccinylase; Purified SirT5, succinyl-peptide AMC, trypsin-coupled fluorescence; 1.1% of 330,000 active; Q9NXA8; inhibition, % at 15 µM; AID 652115; in the data active = inhibition above about 15%; inconclusive = no clear call, values can overlap the other calls
Target sequence (Q9NXA8 whole entry, looked up): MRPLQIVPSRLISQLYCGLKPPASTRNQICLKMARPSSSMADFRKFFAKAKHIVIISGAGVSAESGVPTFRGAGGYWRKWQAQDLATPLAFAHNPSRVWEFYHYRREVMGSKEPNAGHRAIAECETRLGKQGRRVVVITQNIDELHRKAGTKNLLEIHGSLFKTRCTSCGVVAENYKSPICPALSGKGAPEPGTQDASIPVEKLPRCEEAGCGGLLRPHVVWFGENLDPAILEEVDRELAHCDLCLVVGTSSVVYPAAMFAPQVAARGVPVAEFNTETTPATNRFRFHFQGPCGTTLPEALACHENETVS
FGF22 binding – FGF22 (human) thermal shift binding; Q9HCT0; recombinant FGF22 thermal shift, SYPRO orange fluorescence; percent of sucrose octasulfate shift, DMSO zero; activity (Tm shift, normalised), % at 9.99 µM; 1.5% of 340,000 active; AID 651658;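 active = mean Tm shift, scaled 0 neutral to 100 positive control, at about 1.3% or above, every replicate too, limit read from the data; inconclusive = no clear call, values can overlap the other calls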
Target sequence (Q9HCT0 whole entry, looked up): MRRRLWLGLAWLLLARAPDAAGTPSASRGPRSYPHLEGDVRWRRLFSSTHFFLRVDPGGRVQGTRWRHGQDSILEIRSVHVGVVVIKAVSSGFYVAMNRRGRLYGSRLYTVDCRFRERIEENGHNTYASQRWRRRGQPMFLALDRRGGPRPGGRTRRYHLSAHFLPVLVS
ARNT-TACC3 inh – disrupts binding between human ARNT and TACC3; Q9Y6A5; AlphaScreen His-ARNT PAS-B/GST-TACC3 binding, luminescence; TACC3 fragment carries E629A point mutation; inhibition, % at 9.99 µM; 0.66% of 390,000 active; AID 623870;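 active = mean inhibition of replicates at least 50% and at least half of replicates each reaching 50%; inconclusive = half or more replicates reach 50% but mean below 50%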;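 also: 0% = complete ARNT plus TACC3 wells and 100% = ARNT alone without TACC3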
FN deposit inh – fibronectin deposition inhibition. AH1F fibroblasts, Alexa488-fibronectin deposition fluorescence, overnight. 0.086% of 350,000 active. inhibition, % at 12.6 µM. AID 743247;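 active = mean inhibition across replicates of 30% or more, regardless of how many single replicates reach that level; inconclusive = mean under 30% yet at least half of replicates reach 30%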;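 also: positive control wells lacked labelled fibronectin entirely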
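Material: AH1F fibroblasts assembling fluorescent fibronectin matrix; amount: 10000 AH1F cells/well; medium: DMEM, 2% serum; reagent: Alexa488-fibronectin, 24 nM final in well; dosing: single compound dose, delivered by pin transfer; incubation: 1 h adhesion, overnight exposure; detection: fluorescence after three HBSS washes, excitation 485 nm, emission 525 nm; measure: fibronectin deposition inhibition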
Numbers without * were called inactive; ? = inconclusive; . = not tested or not shown; ! = repeats disagree.

SMILES	DENV2 CPE rescue	XiGFP reactiv	SIRT5 inh	FGF22 binding	ARNT-TACC3 inh	FN deposit inh
CCCNC(=O)N1C[C@@H](O)COC[C@H]2O[C@H](CC(=O)N3CCCCC3)CC[C@@H]21	-6	1	-1	0	0	0
CCCN1[C@@H]2c3ccc(-c4cccnc4)c(=O)n3C[C@@H]2[C@@H](CO)[C@@H]1C(=O)NC1CCC1	-3	1	-3	0	3	.
CCCNC(=O)Nc1ccc2c(c1)C(=O)N(C)C[C@@H](OC)[C@H](C)CN(C(=O)c1ccccc1F)[C@H](C)CO2	4	0	4	0	-4	-1
CC(=O)N1[C@@H](CO)[C@H](c2ccccc2)[C@@H]1CN(CC(C)C)C(=O)c1ccccn1	27*	0	0	0	-3	-5
CCn1c(=O)c(C(=O)CN2CCN(S(=O)(=O)c3ccc(C)cc3C)CC2)c(N)n(Cc2ccccc2)c1=O	.	0	23*	0	3	-11
Cc1ccc(S(=O)(=O)N2C[C@@H](O)COC[C@H]3O[C@@H](CC(=O)NCC4CCCCC4)CC[C@@H]32)cc1	-11	0	-3	0	11	-7
Cc1nc2[nH]c(=S)n(C)c(=O)c2nc1C	6	0	0	0	-4	3
CN(C(=O)c1cccc(NC(=O)Cc2ccc(NC(=O)C3CCN(C(=O)C4CC4)CC3)cc2)c1)C1CCC1	10	0	-4	0	4	0
C[C@@H]1CN([C@@H](C)CO)C(=O)Cc2cc(NC(=O)c3ccncc3)ccc2O[C@H]1CN(C)S(=O)(=O)c1cccs1	24*	-1	-3	0	-5	-9
O=C(Nc1ccc(F)c(Cl)c1)Nc1cnccn1	-2	0	-2	44*	-2	2
CN(C)CC#Cc1ccc([C@H]2[C@H]3CN(C(=O)Cc4cccnc4)CC(=O)N3[C@H]2CO)cc1	.	1	.	.	.	.
CC(C)CCNC(=O)C1CC(c2ccccc2C(F)(F)F)=NO1 (configuration not stated)	35*	0	.	0	-1	10
O=C(C[C@H]1CC[C@@H]2[C@H](COC[C@@H](O)CN2Cc2ccccc2F)O1)N[C@H]1CCN(Cc2ccccc2)C1	3	.	23*	0	-23	.
COc1ccc(OCCCN2CCCCCC2)cc1	.	.	.	.	47*	.
CC1CCN(c2nc(N3CCCCC3)nc(N3CCCCC3)n2)CC1	.	0	-5	43*	-5	5
CN(C)C(=O)C[C@H]1C=C[C@H](NS(=O)(=O)c2ccccc2)[C@@H](CO)O1	6	0	-1	0	1	3
CCC(=O)N(C)C[C@H]1Oc2cc(-c3ccccc3F)ccc2S(=O)(=O)N([C@H](C)CO)C[C@H]1C	25*!	-1	-15	0	-3	7
C[C@@H]1CCCCO[C@H](CN(C)C(=O)c2ccncc2)[C@H](C)CN([C@H](C)CO)C(=O)c2cc(NS(=O)(=O)c3cn(C)cn3)ccc2O1	2	-1	-2	1.7*	-12	.
COc1ccc(NC(=O)N2CCN(C(=O)Nc3ccc(OC)cc3)CC2)cc1	-5	0	1	0	.	-3
C[C@@H]1CCCCO[C@H](CN(C)C(=O)Nc2cccc3ccccc23)[C@@H](C)CN([C@@H](C)CO)C(=O)c2cc(NS(=O)(=O)c3ccccc3)ccc2O1	34*	0	15*	0	.	-3
CC1=C(C(=O)N(C)C)CC(CC(=O)NC2CCCCC2)C(=O)N1Cc1ccc(C(C)(C)C)cc1 (configuration not stated)	43*	0	-1	0	.	1
O=C(Nc1cccc(Br)c1)c1ccc(CSc2ccccc2)cc1	0	0	24*	0	-3	18
CCC(C)C(=O)Nc1ccc([N+](=O)[O-])cc1OC (configuration not stated)	5	0	-1	43*	.	11
N#C[C@@H]1[C@@H](c2ccccc2-c2ccccc2)[C@H](CO)N1C(=O)NC1CCCCC1	0	0	8	.	.	-3

Bioassay records deposited in PubChem by Broad Institute.
